Converted amounts (≈) assume the structure as drawn. Read-outs that look alike come from different tables or passages of the source.

Experiment [1] has as its system drug-resistant HIV-1 strains. The experiment can be described thus: Antiviral activity against drug-resistant HIV-1 strains in MT-4. The format is cell-based. The note with it: for EC50: MT-4.
For a further experiment, the system named is HIVIIIB. Briefly: Cell-to-cell virus transmission assay in CEM-SS cells. The format is cell-based, HIV-1.
In the next experiment the test system is HIV strain 92US727. The experiment can be described thus: Cell-to-cell virus transmission assay in fresh human PBMCs. The experiment is classed as cell-based, HIV-1. The method, boiled down: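 HIV-infected fresh human PBMCs treated 3 days with six concentrations of test compound. Passaged every 3 days for three passages at fixed compound concentration; 80% of culture volume replaced with fresh compound-containing medium and uninfected cells. Cell-free supernatants collected on sub-culture days for RT activity and extracellular p24 antigen. TCID50 per passage by endpoint dilution.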

Experiment [2] relates to HL2/3 cells expressing HIV-1 gp120 and gp41 fusing with HeLa-CD4-LTR-β-gal cells. Briefly: Fusion inhibition assay. The format is cell-based. The note with it: read-out: Fusion inhibition EC50 ± SD. In outline: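 HeLa-CD4-LTR-β-Gal cells incubated with test compound for 1 h at 37°C/5% CO2, then co-cultured 48 h with HL2/3 cells. Cells lysed and β-galactosidase expression measured by chemiluminescent Gal-Screen.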

Experiment [3] concerns drug resistant clinical HIV isolates. The experiment can be described thus: Antiviral activity against drug-resistant HIV-1 in PBMCs. The experiment is classed as cell-based. Particulars: Human immunodeficiency virus 1, PBMC.
The test system of experiment [4] is HIV attachment to HeLa-CD4-LTR-β-gal cells. The experiment can be described thus: Attachment inhibition assay. The format is cell-based, HIV-1. Particulars: Human immunodeficiency virus 1, read-out: Attachment inhibition EC50 ± SD.

As to `CC(C)c1nc(CN(C)C(=O)N[C@H](C(=O)N[C@@H](Cc2ccccc2)C[C@H](O)[C@H](Cc2ccccc2)NC(=O)OCc2cncs2)C(C)C)cs1` [RTV, reference compound], the “Mean EC50 ± SD, positive control” value in experiment [1] ({}) was “RTV 0.06 ± 0.02 nM”.

For the compound `Cc1cn([C@H]2C[C@H](N=[N+]=[N-])[C@@H](CO)O2)c(=O)[nH]c1=O` [AZT, reference compound], the EC50 in experiment [1] (Human immunodeficiency virus 1, read-out: Mean EC50 ± SD, positive control, AZT- and NNRTI-resistant, RT 4xAZT/L100I) was determined as 4 nM; in experiment [1] (Human immunodeficiency virus 1, read-out: Mean EC50 ± SD, positive control, AZT- and NNRTI-resistant, RT 4xAZT/Y181C), 7 nM; in experiment [1] (Human immunodeficiency virus 1, read-out: Mean EC50 ± SD, positive control, Atazanavir-resistant, PR I50L), 1.5 nM; in experiment [1] (Human immunodeficiency virus 1, read-out: Mean EC50 ± SD, positive control, Didanosine-resistant, RT L74V) it was 2 nM; in experiment [1] (Human immunodeficiency virus 1, read-out: Mean EC50 ± SD, positive control, Enfuviritide-resistant, Env V38A/N126K), 1.5 nM; in experiment [1] (Human immunodeficiency virus 1, read-out: Mean EC50 ± SD, positive control, Indinavir-, Ritonavir-resistant, PR I84V), 2.5 nM. In addition, the EC50 came to 3.5 nM in experiment [1] (Human immunodeficiency virus 1, read-out: Mean EC50 ± SD, positive control, Indinavir-, Ritonavir-resistant, PR V82A); 2 nM in experiment [1] (Human immunodeficiency virus 1, read-out: Mean EC50 ± SD, positive control, Indinavir-, Ritonavir-resistant, PR V82F/I84V); 0.55 nM in experiment [1] (Human immunodeficiency virus 1, read-out: Mean EC50 ± SD, positive control, Lamivudine-resistant, RT M184V); 2 nM in experiment [1] (Human immunodeficiency virus 1, read-out: Mean EC50 ± SD, positive control, NNRTI-resistant, RT K103N/Y181C); 0.9 nM in experiment [1] (Human immunodeficiency virus 1, read-out: Mean EC50 ± SD, positive control, NNRTI-resistant, RT K103N); 0.65 nM in experiment [1] (Human immunodeficiency virus 1, read-out: Mean EC50 ± SD, positive control, NNRTI-resistant, RT L100I). Besides, the EC50 was found to be 2 nM in experiment [1] (Human immunodeficiency virus 1, read-out: Mean EC50 ± SD, positive control, NNRTI-resistant, RT V106A); 1.5 nM in experiment [1] (Human immunodeficiency virus 1, read-out: Mean EC50 ± SD, positive control, NNRTI-resistant, RT V108I); 1 nM in experiment [1] (Human immunodeficiency virus 1, read-out: Mean EC50 ± SD, positive control, NNRTI-resistant, RT V179D); 1 nM in experiment [1] (Human immunodeficiency virus 1, read-out: Mean EC50 ± SD, positive control, NNRTI-resistant, RT Y181C); 1.5 nM in experiment [1] (Human immunodeficiency virus 1, read-out: Mean EC50 ± SD, positive control, NNRTI-resistant, RT Y188C); 2 nM in experiment [1] (Human immunodeficiency virus 1, read-out: Mean EC50 ± SD, positive control, Raltegravir-resistant, IN Q148H/G140S). In experiment [1] (Human immunodeficiency virus 1, read-out: Mean EC50 ± SD, positive control, Saquinavir-resistant, PR G48V/L90M), the EC50 was found to be 3.5 nM.

Regarding `CC(C)(C)NC(=O)[C@@H]1C[C@@H]2CCCC[C@@H]2CN1C[C@@H](O)[C@H](Cc1ccccc1)NC(=O)[C@H](CC(N)=O)NC(=O)c1ccc2ccccc2n1` [Saquinavir, reference compound], the RT in the experiment with HIVIIIB (Passage 1, 20 nM) is reported as 25 cpm; in the experiment with HIVIIIB (Passage 2, 20 nM) it was 107 cpm; in the experiment with HIVIIIB (Passage 3, 20 nM), 68 cpm; in the experiment with HIV strain 92US727 (Passage 1, 12.5 nM) it was 281 cpm; in the experiment on HIV strain 92US727 (Passage 2, 12.5 nM), 1394 cpm; with HIV strain 92US727 (Passage 3, 12.5 nM), 7015 cpm. Besides, the TCID50/mL is 0 TCID50/mL in the experiment with HIVIIIB (Passage 1, 20 nM); 0 TCID50/mL with HIVIIIB (Passage 2, 20 nM); 0 TCID50/mL with HIVIIIB (Passage 3, 20 nM); 3.08 × 10^3 TCID50/mL with HIV strain 92US727 (Passage 1, 12.5 nM); 8.30 × 10^3 TCID50/mL with HIV strain 92US727 (Passage 2, 12.5 nM); 1.09 × 10^5 TCID50/mL in the experiment on HIV strain 92US727 (Passage 3, 12.5 nM). The p24 is listed as 794 pg/mL in the experiment on HIVIIIB (Passage 1, 20 nM); 1589 pg/mL with HIVIIIB (Passage 2, 20 nM); 1085 pg/mL in the experiment on HIVIIIB (Passage 3, 20 nM); 971 pg/mL in the experiment with HIV strain 92US727 (Passage 1, 12.5 nM); 3505 pg/mL in the experiment with HIV strain 92US727 (Passage 2, 12.5 nM); 61,275 pg/mL in the experiment on HIV strain 92US727 (Passage 3, 12.5 nM).

Consider `Cc1ccnc2c1NC(=O)c1cccnc1N2C1CC1` [NVP, reference compound], for which the EC50 in experiment [1] (Human immunodeficiency virus 1, read-out: Mean EC50 ± SD, positive control, AZT-resistant, RT 4xAZT (D67N/K70R/T215Y/K219Q)) stood at 35 nM.

Regarding enfuvirtide [reference compound], in experiment [2], the EC50 amounted to 80 nM.

As to `Cc1nnc(C(=O)NC(C)(C)c2nc(C(=O)NCc3ccc(F)cc3)c(O)c(=O)n2C)o1` [Raltegravir, reference compound], the EC50 turned out to be 2980 ± 540 nM in experiment [3] (read-out: PBMC/HIV-1 EC50 ± SD, Multi-drug resistant AD. MDR); 2370 ± 1510 nM in experiment [3] (read-out: PBMC/HIV-1 EC50 ± SD, Multi-drug resistant MDR769); 1990 ± 40 nM in experiment [3] (read-out: PBMC/HIV-1 EC50 ± SD, NNRTI-resistant A17R); 3540 ± 890 nM in experiment [3] (read-out: PBMC/HIV-1 EC50 ± SD, NNRTI-resistant N119); 3870 ± 3250 nM in experiment [3] (read-out: PBMC/HIV-1 EC50 ± SD, PI-resistant 144-44); 2970 ± 230 nM in experiment [3] (read-out: PBMC/HIV-1 EC50 ± SD, PI-resistant 1002-60). For the same compound, the EC50 in experiment [3] (read-out: PBMC/HIV-1 EC50 ± SD, PI-resistant 1022-48) amounted to 1320 ± 170 nM; in experiment [3] (read-out: PBMC/HIV-1 EC50 ± SD, PI-resistant 1026-60) it was 1770 ± 850 nM; in experiment [3] (read-out: PBMC/HIV-1 EC50 ± SD, PI-resistant 1064-52), 860 ± 490 nM; in experiment [3] (read-out: PBMC/HIV-1 EC50 ± SD, Wild Type 92US727), 10500 ± 12700 nM.

For the compound `COc1cc(-c2ccc(/N=N/c3ccc4c(S(=O)(=O)O)cc(S(=O)(=O)O)c(N)c4c3O)c(OC)c2)ccc1/N=N/c1ccc2c(S(=O)(=O)O)cc(S(=O)(=O)O)c(N)c2c1O` [Chicago sky blue, reference compound], in experiment [4], the EC50 was determined as 0.64 µg/mL (≈ 0.707 µM).

Values taken from publication PMC7113734 (Antiviral Research, 2016).
